Test results taken from ChEMBL document CHEMBL3297702, “Improving photodynamic inactivation of bacteria in dentistry: highly effective and fast killing of oral key pathogens with novel tooth-colored type-II photosensitizers” (J Med Chem, 2014).

What was measured:
[1] = Octanol-water partition coefficient, log P of the compound at 1 x 10^-4 mol at room temperature after 10 mins by UV/vis spectroscopic analysis; assay type: physicochemical
[2] = test system: Enterococcus faecalis; experiment: Photodynamic inactivation of Enterococcus faecalis ATCC 29212 assessed as reduction of log10 CFU at 10 uM incubated prior to irradiation with 50 j/cm'2 for 40 secs measured after 24 hrs by agar plating method (reference value: <1 no unit); assay type: functional
In short: (§1)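 E. faecalis ATCC 29212, aerobic overnight BHI culture at 37 °C, was harvested at stationary phase and suspended in PBS at 10^7–10^8 bacteria/mL. It was mixed 1:1 with PS to 0–250 µM final, held 10 s, then illuminated (1260 ± 50 mW/cm2) or kept dark. Dilutions were plated on Mueller-Hinton agar, aerobic 37 °C 24 h, CFU counted. Medians of three independent triplicate experiments, referred to untreated controls.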

[3] = test system: Enterococcus faecalis; experiment: Photodynamic inactivation of Enterococcus faecalis ATCC 29212 assessed as reduction of log10 CFU at 10 uM incubated prior to irradiation with 25 j/cm'2 for 20 secs measured after 24 hrs by agar plating method (reference value: <1 no unit); assay type: functional; in short: as §1
[4] = Induction of singlet oxygen generation measured over 20 mins by luminescence assay; assay type: physicochemical
[5] = test system: Enterococcus faecalis; experiment: Photodynamic inactivation of Enterococcus faecalis ATCC 29212 assessed as reduction of log10 CFU at 100 uM incubated prior to irradiation with 150 j/cm'2 for 120 secs measured after 24 hrs by agar plating method (reference value: <1 no unit); assay type: functional; in short: as §1
[6] = test system: Enterococcus faecalis; experiment: Photodynamic inactivation of Enterococcus faecalis ATCC 29212 assessed as reduction of log10 CFU at 1 uM incubated prior to irradiation with 50 j/cm'2 for 40 secs measured after 24 hrs by agar plating method (reference value: <1 no unit); assay type: functional; in short: as §1
[7] = test system: Enterococcus faecalis; experiment: Photodynamic inactivation of Enterococcus faecalis ATCC 29212 assessed as reduction of log10 CFU at 5 uM incubated prior to irradiation with 25 j/cm'2 for 20 secs measured after 24 hrs by agar plating method (reference value: <1 no unit); assay type: functional; in short: as §1
[8] = test system: Enterococcus faecalis; experiment: Photodynamic inactivation of Enterococcus faecalis ATCC 29212 assessed as reduction of log10 CFU at 1 uM incubated prior to irradiation with 150 j/cm'2 for 120 secs measured after 24 hrs by agar plating method (reference value: <1 no unit); assay type: functional; in short: as §1
[9] = test system: Enterococcus faecalis; experiment: Photodynamic inactivation of Enterococcus faecalis ATCC 29212 assessed as reduction of log10 CFU at 5 uM incubated prior to irradiation with 50 j/cm'2 for 40 secs measured after 24 hrs by agar plating method (reference value: <1 no unit); assay type: functional; in short: as §1
[10] = test system: Enterococcus faecalis; experiment: Photodynamic inactivation of Enterococcus faecalis ATCC 29212 assessed as reduction of log10 CFU at 100 uM incubated prior to irradiation with 50 j/cm'2 for 40 secs measured after 24 hrs by agar plating method (reference value: <1 no unit); assay type: functional; in short: as §1
[11] = test system: Enterococcus faecalis; experiment: Toxicity in Enterococcus faecalis ATCC 29212 assessed as reduction of log10 CFU at 1 to 250 uM incubated for 10 secs under dark condition measured after 24 hrs by agar plating method; assay type: organism-based; details: in vivo
In short: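 Dark controls. Overnight BHI cultures (EF, SM, AN aerobic; AA anaerobic; 37 °C) were washed into PBS at 10^7–10^8 cells/mL. They were mixed 1:1 with photosensitizer at final 0–250 µM and incubated 10 s, 7.5 min or 15 min, then kept in the dark for 20, 40 or 120 s. Tenfold dilutions were plated: EF on Mueller-Hinton agar, aerobic 24 h; SM on BHI agar, aerobic 48 h; AN on blood agar, aerobic 48 h; AA on BHI agar, anaerobic 48 h; all at 37 °C. CFU were compared with untreated controls; medians of three independent experiments in triplicate.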

[12] = test system: Enterococcus faecalis; experiment: Photodynamic inactivation of Enterococcus faecalis ATCC 29212 assessed as reduction of log10 CFU at 100 uM incubated prior to irradiation with 25 j/cm'2 for 20 secs measured after 24 hrs by agar plating method (reference value: <1 no unit); assay type: functional; in short: as §1
[13] = test system: Enterococcus faecalis; experiment: Photodynamic inactivation of Enterococcus faecalis ATCC 29212 assessed as reduction of log10 CFU at 5 uM incubated prior to irradiation with 150 j/cm'2 for 120 secs measured after 24 hrs by agar plating method (reference value: <1 no unit); assay type: functional; in short: as §1
[14] = test system: Enterococcus faecalis; experiment: Photodynamic inactivation of Enterococcus faecalis ATCC 29212 assessed as reduction of log10 CFU at 1 uM incubated prior to irradiation with 25 j/cm'2 for 20 secs measured after 24 hrs by agar plating method (reference value: <1 no unit); assay type: functional; in short: as §1
[15] = Photobleaching of the compound irradiated with laser energy at 405 nm for 5 mins; assay type: physicochemical; set-up: dose or concentration left out as unconfirmed
[16] = test system: Enterococcus faecalis; experiment: Photodynamic inactivation of Enterococcus faecalis ATCC 29212 assessed as reduction of log10 CFU at 10 uM incubated prior to irradiation with 150 j/cm'2 for 120 secs measured after 24 hrs by agar plating method (reference value: <1 no unit); assay type: functional; in short: as §1
[17] = test system: Leishmania donovani; experiment: Leishmanicidal activity against promastigote stage of Leishmania donovani MHOM/SD/00/1S-2D after 2 hrs by MTT assay; assay type: functional, organism-based
[18] = test system: Leishmania infantum; experiment: Leishmanicidal activity against amastigote stage of Leishmania infantum MCAN/ES/89/IPZ229/1/89 after 2 hrs by MTT assay; assay type: functional, organism-based; details: MCAN/ES/89/IPZ229/1/89, 2 h

logP at 10 min [1] | Activity [4] | Stability [15] | SMILES | log10cfu [2] | log10cfu [3] | log10cfu [5] | log10cfu [6] | log10cfu [7] | log10cfu [8] | log10cfu [9] | log10cfu [10] | Activity [11] | log10cfu [12] | log10cfu [13] | log10cfu [14] | log10cfu [16] | EC50 [17] | EC50 [18]
1.3 | – | – | O=C1C(CCl)=Cc2cccc3cccc1c23 | – | – | – | – | – | – | – | – | – | – | – | – | – | – | –
-0.8 | Active | Unstable | CCCC[N+](C)(C)CC1=Cc2cccc3cccc(c23)C1=O.[Cl-] | <3 | <3 | >6 | <1 | <1 | <3 | <3 | >6 | Non-toxic | >6 | 3 | <1 | >6 | – | –

Continued, compound first:

SMILES | logP at 10 min [1] | Activity [4] | Stability [15] | log10cfu [2] | log10cfu [3] | log10cfu [5] | log10cfu [6] | log10cfu [7] | log10cfu [8] | log10cfu [9] | log10cfu [10] | Activity [11] | log10cfu [12] | log10cfu [13] | log10cfu [14] | log10cfu [16] | EC50 [17] | EC50 [18]
CC(c1ccccc1)[N+](C)(C)CC1=Cc2cccc3cccc(c23)C1=O.[Cl-] (stereo unspecified) | -0.1 | Active | Unstable | <3 | <3 | >6 | <1 | <3 | <3 | <3 | >6 | Non-toxic | >6 | >6 | <1 | >6 | – | –
O=C1C(O)=Cc2cccc3ccc(-c4ccccc4)c1c23 | – | Active | Unstable | – | – | – | – | – | – | – | – | – | – | – | – | – | < 60 µg/mL | < 60 µg/mL
COC1=Cc2cccc3ccc(-c4ccccc4)c(c23)C1=O | – | Active | Unstable | – | – | – | – | – | – | – | – | – | – | – | – | – | < 60 µg/mL | < 60 µg/mL
